Measurements published in ChEMBL document CHEMBL1152901, “The synthesis and biological evaluation of para-substituted phenolic N-alkyl carbamates as endocannabinoid hydrolyzing enzyme inhibitors” (Eur J Med Chem, 2009).
Activity calls are given as the source filed them. The rule behind the calls is not given here.

Assays:
[1] = target: T1, Monoglyceride lipase (Rattus norvegicus, UniProt Q8R431); test: Inhibition of MGL in Wistar rat cerebral membrane by HPLC; assay type: cell membranes
T1 sequence (Q8R431 whole entry): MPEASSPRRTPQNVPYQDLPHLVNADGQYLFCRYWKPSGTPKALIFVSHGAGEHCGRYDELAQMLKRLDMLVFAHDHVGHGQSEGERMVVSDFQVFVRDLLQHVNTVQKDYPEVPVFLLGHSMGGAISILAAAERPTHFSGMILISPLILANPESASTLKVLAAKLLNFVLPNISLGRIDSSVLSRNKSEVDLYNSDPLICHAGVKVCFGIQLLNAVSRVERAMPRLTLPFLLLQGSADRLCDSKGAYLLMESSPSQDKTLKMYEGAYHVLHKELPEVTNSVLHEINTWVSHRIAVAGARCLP
Summary of the method: (§1)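 Incubation is 90 min at 25 °C with 5 µg protein, 50 µM 2-AG, 100 mM NaCl and 5 mM MgCl2. The reaction is stopped with acidified acetonitrile (pH 3.0). 2-AG, 1(3)-AG and arachidonic acid are quantified by reversed-phase HPLC with UV at 211 nm. IC50 comes from a variable-slope fit, three experiments in duplicate; percentages are the mean of two in duplicate.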

[2] = target: T2, Fatty-acid amide hydrolase 1 (Rattus norvegicus, UniProt P97612); test: Inhibition of FAAH in Wistar rat cerebral membrane by liquid scintillation counting; assay type: cell membranes
T2 sequence (P97612 whole entry): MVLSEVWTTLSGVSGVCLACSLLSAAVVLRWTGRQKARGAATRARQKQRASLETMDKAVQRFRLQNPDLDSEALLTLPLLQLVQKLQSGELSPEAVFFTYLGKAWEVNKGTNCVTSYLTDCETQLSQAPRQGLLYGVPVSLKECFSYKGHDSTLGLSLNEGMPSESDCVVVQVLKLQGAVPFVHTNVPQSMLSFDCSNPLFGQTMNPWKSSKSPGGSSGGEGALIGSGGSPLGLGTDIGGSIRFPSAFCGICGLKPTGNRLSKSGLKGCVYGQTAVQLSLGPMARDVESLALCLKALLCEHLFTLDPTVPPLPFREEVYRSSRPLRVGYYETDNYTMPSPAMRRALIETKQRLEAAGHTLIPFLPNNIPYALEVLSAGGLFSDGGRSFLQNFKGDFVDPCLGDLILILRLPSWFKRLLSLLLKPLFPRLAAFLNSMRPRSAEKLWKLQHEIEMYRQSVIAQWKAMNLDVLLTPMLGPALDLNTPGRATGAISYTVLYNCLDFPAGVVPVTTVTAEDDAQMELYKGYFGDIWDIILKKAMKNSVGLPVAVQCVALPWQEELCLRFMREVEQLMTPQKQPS
Summary of the method: (§2)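 Rat brain homogenate (10,000g supernatant from male Wistar forebrain, 8 weeks old), 18 µg protein, preincubated with inhibitor in DMSO (≤5% v/v) for 10 min at 37 °C in 0.1 M potassium phosphate pH 7.4 with 0.5% fatty-acid-free BSA. Then 2 µM AEA carrying [ethanolamine-1-3H]AEA is added for 10 min at 37 °C. The reaction is stopped with ethyl acetate and aqueous [3H]ethanolamine is counted. IC50 comes from a variable-slope sigmoidal fit, three experiments in duplicate; single-point values are the mean of two experiments in duplicate.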

[3] = target: T3, Fatty-acid amide hydrolase 1 (Rattus norvegicus) (UniProt P97612); test: Inhibition of FAAH in Wistar rat cerebral membrane at 0.1 uM by liquid scintillation counting; assay type: cell membranes; summary of the method: as §2
T3 sequence (whole entry): T2 sequence (P97612 whole entry)

[4] = target: Monoglyceride lipase (Rattus norvegicus) (UniProt Q8R431); test: Inhibition of MGL 2-AG hydrolysis in rat cerebellar membranes by liquid scintillation counting
[5] = target: Monoglyceride lipase (Homo sapiens) (UniProt Q99685); test: Inhibition of MGL in human recombinant MGL
[6] = target: T4, Monoglyceride lipase (Rattus norvegicus) (UniProt Q8R431); test: Inhibition of MGL in Wistar rat cerebral membrane assessed as residual activity at 1 mM by HPLC; values are per cent of control
T4 sequence (whole entry): T1 sequence (Q8R431 whole entry)

[7] = target: T4, Monoglyceride lipase (Rattus norvegicus); conditions: Wistar, 100 uM
[8] = target: T2, Fatty-acid amide hydrolase 1; test: Inhibition of FAAH-mediated hydrolysis of [3H]anandamide in rat RBL2H3 cells; assay type: cell-based, RBL-2H3
Summary of the method: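 RBL2H3 cells are preincubated 10 min at 37 °C with compound with or without URB597. [ethanolamine-1-3H]AEA is then added at 100 nM and incubated a further 20 min at 37 °C, and hydrolysis is measured. Data are means, n = 5, analysed by repeated-measures one-way ANOVA with Dunnett's test.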

[9] = target: T3, Fatty-acid amide hydrolase 1 (Rattus norvegicus); test: Inhibition of FAAH-mediated uptake of [3H]anandamide in rat RBL2H3 cells; assay type: cell-based; conditions: RBL-2H3
Summary of the method: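 RBL2H3 cells are preincubated 10 min at 37 °C with compound with or without URB597. [arachidonoyl-3H]AEA is then added at 100 nM and incubated a further 10 min at 37 °C. Wells without cells serve as a comparison. Data are means, n = 4, analysed by repeated-measures one-way ANOVA with Dunnett's test.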

[10] = target: T3, Fatty-acid amide hydrolase 1 (Rattus norvegicus); test: Irreversible inhibition of FAAH in Wistar rat brain homogenate at 246 nM by liquid scintillation counting; assay type: tissue-based
[11] = target: T4, Monoglyceride lipase (Rattus norvegicus); test: Inhibition of MGL in Wistar rat cerebral membrane at 100 uM by HPLC; assay type: cell membranes; summary of the method: as §1
[12] = target: T4, Monoglyceride lipase (Rattus norvegicus); test: Inhibition of MGL in Wistar rat cerebral membrane at 30 uM by HPLC; assay type: cell membranes; summary of the method: as §1
[13] = target: T2, Fatty-acid amide hydrolase 1; test: Inhibition of FAAH-mediated anandamide hydrolysis in rat brain membrane; assay type: cell membranes
[14] = target: T4, Monoglyceride lipase (Rattus norvegicus); test: Inhibition of MGL in Wistar rat cerebral membrane at 1 mM by HPLC; assay type: cell membranes
Summary of the method: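 Rat cerebellar membranes were prepared by sucrose homogenisation, differential centrifugation and washing. […] Reactions were stopped with acidified acetonitrile (pH 3.0). 2-AG, 1(3)-AG and arachidonic acid were quantified by reversed-phase HPLC (UV 211 nm peak areas). Remaining activity is reported.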

[15] = target: T5, Monoglyceride lipase (Homo sapiens) (UniProt Q99685); test: Irreversible inhibition of human MGL at 0.3 uM by liquid scintillation counting
T5 sequence (whole entry): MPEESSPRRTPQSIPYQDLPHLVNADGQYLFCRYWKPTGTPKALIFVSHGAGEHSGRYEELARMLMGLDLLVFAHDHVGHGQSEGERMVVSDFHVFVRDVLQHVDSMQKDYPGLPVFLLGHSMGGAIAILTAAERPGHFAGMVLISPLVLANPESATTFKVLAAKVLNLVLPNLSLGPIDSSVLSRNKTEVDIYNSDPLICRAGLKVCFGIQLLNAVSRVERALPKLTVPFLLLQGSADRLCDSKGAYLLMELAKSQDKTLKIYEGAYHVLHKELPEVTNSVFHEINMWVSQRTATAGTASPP
Summary of the method: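 Reversibility was tested on human recombinant MGL. The enzyme was preincubated with inhibitor at 50-fold the activity-assay enzyme level, then diluted […] into Tris-HCl pH 7.4/EDTA buffer with 50 μM 2-OG including [³H]2-OG. Samples taken at 0–60 min were stopped with cold ethyl acetate, and aqueous [³H]glycerol was counted by liquid scintillation. Activity was compared with DMSO vehicle over three independent experiments in duplicate.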

SMILES | IC50 [1] [nM] | IC50 [2] [nM] | also measured
Cc1ccccc1CNC(=O)Oc1ccc(C2=NCCS2)cc1 | 46000 | 62 | 
CCCCCCCCCCCCNC(=O)Oc1ccc(C(=O)OC)cc1 | 2800 |  | 
CCCCCCNC(=O)Oc1ccc(C)cc1 |  |  | inhibition [3]: 27%
CCCCC/C=C\C/C=C\C/C=C\C/C=C\CCCCN1C(=O)C=CC1=O |  |  | IC50 [4]: 140 nM
CCCCCCCCCCCCNC(=O)Oc1ccccc1-c1csnn1 |  | 50 | IC50 [5]: 18000 nM
CCNC(=O)Oc1ccc(C2=NCCS2)cc1 | 102000 | 15000 | residual activity [6]: 12%
CCCCCCNC(=O)Oc1ccc(C(=O)OC)cc1I |  | 24 | 
CCCCNC(=O)Oc1ccc(C2=NCCS2)cc1 | 31000 | 520 | residual activity [7]: 54%
O=C(NC1CCCC1)Oc1ccc(-c2csnn2)cc1 |  | 20 | 
CCCCCCCCCCCCNC(=O)Oc1ccc(C2=NCCS2)cc1 |  | 6.3 | 
CCCCCCNC(=O)Oc1ccc(-c2csnn2)cc1 | 11000 | 19 | 
CCCCNC(=O)Oc1ccc(C#N)cc1 |  |  | inhibition [3]: 25%
CCCCCCCCCCCCNC(=O)Oc1ccc(-c2csnn2)cc1 | 1900 | 12 | IC50 [8]: 82 nM; Activity [9]: Active; Activity [10]: Active
CCCCNC(=O)Oc1ccc(C(=O)OC)cc1 |  |  | inhibition [3]: 35%
O=C(NC1CCCCC1)Oc1ccc(-c2csnn2)cc1 |  | 21 | inhibition [11]: 28%
CCCCCCNC(=O)Oc1ccc(C2=NCCS2)cc1 |  | 8.2 | 
COc1ccc(CNC(=O)Oc2ccc(C3=NCCS3)cc2)cc1 | 46000 | 320 | residual activity [6]: 21%
Cc1ccc(CNC(=O)Oc2ccc(C3=NCCO3)cc2)cc1 | 125000 | 180 | residual activity [6]: 6%
O=C(NCc1ccccc1)Oc1ccc(-c2csnn2)cc1 |  | 44 | residual activity [6]: 22%
O=C(Nc1ccc([N+](=O)[O-])cc1)OC1CCCCC1 |  |  | inhibition [3]: 9%; inhibition [11]: inactive
O=C(NC1CCCC1)Oc1ccc(C2=NCCO2)cc1 | 11000 | 100 | residual activity [6]: 21%
Cc1ccccc1CNC(=O)Oc1ccc(C2=NCCO2)cc1 | 35000 | 34 | residual activity [6]: 12%
CCCCCCNC(=O)Oc1ccccc1 |  |  | inhibition [11]: 41%
CCCCCCNC(=O)Oc1ccc(Br)cc1 |  |  | residual activity [6]: 16%

SMILES | IC50 [1] [nM] | IC50 [2] [nM] | also measured
CCCCNC(=O)Oc1ccc(OC)cc1 |  |  | inhibition [3]: 5%
CCCCCCNC(=O)Nc1ccc(-c2csnn2)cc1 |  |  | inhibition [3]: 9%; inhibition [11]: inactive
CCCCNC(=O)Oc1cccc(-c2csnn2)c1 |  | 6.9 | 
O=C(NC1CCCC1)Oc1ccc(C2=NCCS2)cc1 | 11000 | 130 | 
CCCCCCCCCCCCNC(=O)Oc1cccc(-c2csnn2)c1 |  | 0.24 | residual activity [6]: 13%; inhibition [12]: 57%
O=C(NC1CCCCC1)Oc1ccc(C2=NCCS2)cc1 | 27000 | 100 | 
Cc1ccc(CNC(=O)Oc2ccc(C3=NCCS3)cc2)cc1 | 94000 | 280 | 
O=C(Nc1ccc(-c2ccccc2)cc1)OC1CCCCC1 |  | 108000 | IC50 [13]: 17000 nM
NC(=O)c1cccc(-c2cccc(OC(=O)NC3CCCCC3)c2)c1 |  |  | inhibition [14]: 30%; Activity [15]: Active
O=C(NCc1ccccc1)Oc1ccc(C2=NCCS2)cc1 | 42000 | 290 | 
CCCCCCNC(=O)Oc1c(C(C)(C)C)cc(C(=O)OC)cc1C(C)(C)C |  |  | inhibition [3]: 4%
O=C(NC1CCCCC1)Oc1ccc([N+](=O)[O-])cc1 | 19000 |  | inhibition [3]: 25%
CCCCCCNC(=O)Oc1ccc(C(=O)OC)cc1 | 35000 |  | 
CCCCNC(=O)Oc1ccccc1-c1csnn1 |  |  | inhibition [3]: inactive
CCCCNC(=O)Oc1ccc(-c2csnn2)cc1 |  | 160 | residual activity [6]: 22%; inhibition [11]: 46%
CCCCCCCCCCCCNC(=O)Oc1ccccc1 |  |  | inhibition [11]: 36%
CC(C)(C)NC(=O)Oc1ccc(C2=NCCS2)cc1 |  | 7000 | inhibition [11]: inactive
CCCCNC(=O)Oc1ccc(C2=NCCO2)cc1 | 34000 | 120 | 
CCCCCCNC(=O)Oc1ccc(C(=O)OC)cc1OC |  | 5.5 | 
CCCCCCNC(=O)Oc1ccc(C(=O)OC)cc1C |  | 55 | 
COC(=O)c1ccc(OC(=O)NC2CCCCC2)cc1 | 14000 |  | inhibition [3]: 41%
CCCNC(=O)Oc1ccc(C2=NCCS2)cc1 | 46000 | 1700 | residual activity [6]: 6%
O=C(NCCc1ccccc1)Oc1ccc(C2=NCCS2)cc1 | 28000 | 38 | 
CCCCNC(=O)Oc1ccc([N+](=O)[O-])cc1 |  |  | inhibition [3]: 16%
